The list is not random: actives were taken first. Their share in the collection is about 0.54%.
PP5 primary: blocks human protein phosphatase 5 activity. purified PP5c, OMFP substrate fluorescence. 320,000 compounds, 0.18% hits. inhibition, % at 6.7 µM;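 active = inhibition above the campaign's mean inhibition across all tested compounds plus 3 SD, cut at about 9.5% in these data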;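 also: 0% = DMSO only and 100% = 100 µM cantharidin control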
ASAP1 inh: blocks human ASAP1-stimulated Arf1 GTP hydrolysis. Q9ULH1. GDP FP detection. inhibition, % at 16.5 µM. 360,000 compounds, 0.19% hits. AID 624377; in the data active = inhibition above about 25%;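 also: 0% = vehicle with enzyme and substrate and 100% = no enzyme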
PKD1 inh: inhibitors of human PKD1 kinase | Q15139 | PKD1 kinase fluorescence polarization assay | inhibition, % (no concentration beside the values) | 200,000 compounds, 0.056% hits | AID 797; in the data active = inhibition above about 50%
Target sequence (Q15139 whole entry, looked up): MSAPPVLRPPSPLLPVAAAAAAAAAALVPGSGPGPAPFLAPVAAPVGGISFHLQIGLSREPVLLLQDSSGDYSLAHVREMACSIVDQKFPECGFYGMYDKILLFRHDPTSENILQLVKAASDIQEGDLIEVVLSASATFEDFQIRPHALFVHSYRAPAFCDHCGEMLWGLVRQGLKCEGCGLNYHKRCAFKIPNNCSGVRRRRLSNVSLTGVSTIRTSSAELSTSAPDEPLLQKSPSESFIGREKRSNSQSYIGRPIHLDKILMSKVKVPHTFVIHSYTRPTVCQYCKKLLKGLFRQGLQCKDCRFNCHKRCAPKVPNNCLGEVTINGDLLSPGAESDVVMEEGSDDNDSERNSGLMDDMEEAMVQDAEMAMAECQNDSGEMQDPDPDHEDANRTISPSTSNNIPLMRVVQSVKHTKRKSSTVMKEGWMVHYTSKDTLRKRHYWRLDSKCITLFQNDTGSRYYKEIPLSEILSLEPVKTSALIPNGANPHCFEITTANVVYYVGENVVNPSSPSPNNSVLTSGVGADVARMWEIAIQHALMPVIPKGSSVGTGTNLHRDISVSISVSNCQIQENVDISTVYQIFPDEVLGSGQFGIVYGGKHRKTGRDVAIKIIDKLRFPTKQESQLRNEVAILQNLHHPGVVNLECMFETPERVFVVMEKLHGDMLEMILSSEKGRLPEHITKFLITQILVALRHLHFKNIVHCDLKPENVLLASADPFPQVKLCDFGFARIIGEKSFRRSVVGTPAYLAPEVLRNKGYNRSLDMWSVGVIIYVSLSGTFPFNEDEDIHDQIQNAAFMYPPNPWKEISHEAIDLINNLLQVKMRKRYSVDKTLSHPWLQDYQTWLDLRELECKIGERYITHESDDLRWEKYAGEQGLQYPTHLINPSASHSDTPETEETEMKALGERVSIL
ARFGAP1 inhibitor: inhibits rat ARF GTPase activating protein 1. Arfgap1-stimulated ARF1 GTP hydrolysis, GDP FP detection. inhibition, % at 16.5 µM. 360,000 compounds, 0.26% hits;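 active = inhibition above a per-plate limit, mean inhibition of low control wells plus 3 SD, cut at about 25% in these data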;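 also: 0% = DMSO wells with enzyme and 100% = wells lacking Arfgap1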
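Repeats: one replicate per compound; assay system: rat Arfgap1 catalytic domain, aa 1-136; times: enzyme reaction 120 min at 25 °C after 20 min preincubation; detection: FP of antibody-bound GDP Alexa 633 tracer, ex 620/em 688 nm; benchmarks: high control wells lacking Arfgap1, low control full reaction with DMSO; reagent: human ARF1(Δ1-17)-GTP substrate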
ASAP1 GAP conf: ASAP1 inhibition confirmed. 620 compounds, 37% hits. ASAP1-stimulated Arf1 GTPase, GDP fluorescence polarization. AID 624431. shares compounds with ASAP1 inh. inhibition, % at 16.5 µM;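 active = mean inhibition over triplicates exceeds the hit threshold derived for the earlier primary screening run, cut at about 25% in these data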
ARFGAP1 confirm: confirmation of rat ARFGAP1 inhibitors | shares compounds with ARFGAP1 inhibitor | ARFGAP1-stimulated ARF1 GTP hydrolysis, GDP tracer FP | inhibition, % at 16.5 µM | 890 compounds, 30% hits;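 active = average inhibition over triplicates above the hit cutoff set in the earlier primary screen, cut at about 25% in these data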;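 also: 0% = Arfgap1 plus ARF1-GTP with DMSO and 100% = wells lacking Arfgap1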
Numbers without * were called inactive; . = not tested or not shown.

SMILES	PP5 primary	ASAP1 inh	PKD1 inh	ARFGAP1 inhibitor	ASAP1 GAP conf	ARFGAP1 confirm
Cc1cccc(NC(=O)CCS(=O)(=O)c2ccc3nc(C)sc3c2)c1	.	-9.9	.	3.0	.	.
COn1c(SC2CCCCC2)nc2ccccc2c1=O	0.9	74.4*	6.6	-8.6	-2.5	.
OC[C@@H]1CN(Cc2ccccc2)C[C@H](n2cnc3c(NCc4ccc(F)cc4)ncnc32)O1	.	8.1	.	-4.7	.	.
O=C(c1ccncc1)N1CCN(S(=O)(=O)c2cccc(F)c2)CC1	-0.7	-10.9	.	9.0	.	.
C[C@@H](C(=O)O)[C@H]1C[C@]1(C)[C@H](NC(=O)OCc1ccccc1)c1ccccc1	-1.6	26.1*	-1.7	-3.0	-0.4	.
O=C(NCc1ccncc1)C(=O)N/N=C/c1ccccc1OCc1ccccc1	3.8	5.5	0.6	-6.7	.	.
CC(=O)Nc1ccc(C(=O)Nc2nc(-c3cccnc3)cs2)cc1	1.8	28.9*	-4.8	25.6*	52.2*	38.6*
COc1ccc2cc3c(N)nn(C(=O)c4ccc(Cl)c([N+](=O)[O-])c4)c3nc2c1	2.2	72.7*	-2.5	0.4	118.0*	.
O=C(/C=C\c1cn(-c2ccccc2)nc1-c1ccccc1)Nc1nccs1	3.0	50.2*	-5.5	50.1*	32.2*	71.5*
Cc1cc(NC2=CC(=O)C(=O)c3ccccc32)no1	.	28.9*	.	0.9	9.6	.
OC[C@@H]1CN(Cc2ccc(-c3ccccc3)cc2)C[C@H](n2cnc3c(Nc4ccccc4)ncnc32)O1	.	26.0*	.	11.1	11.6	.
Cc1ccccc1/C=N/Nc1ccnc2cc(Cl)ccc12	1.6	49.5*	-5.3	91.7*	93.5*	149.3*
O=C(Nc1ccc2c(c1)OCCO2)C(C1CC1)N1CCN(c2ccc(F)cc2)CC1 (stereo unspecified)	.	-0.2	.	-10.2	.	.
COc1ccccc1Nc1cc2cc(Br)ccc2c(=O)[nH]1	5.6	38.8*	.	31.1*	33.7*	21.7
CN(C)c1ccc(-c2[nH][nH]c(=O)c2NC(=O)c2ccc3ccccc3n2)cc1	.	36.2*	.	-6.7	0.0	.
CCCS(=O)(=O)NC(=O)C1(C)CCN(C(=O)Cc2ccc3ccccc3c2)C1 (stereo unspecified)	.	-3.4	.	-3.4	.	.
O=C1NC(Cc2c[nH]c3ccccc23)C(=O)N1Cc1ccc(CN2C(=O)NC(Cc3c[nH]c4ccccc34)C2=O)cc1 (stereo unspecified)	5.3	29.4*	5.7	7.9	12.5	.
O=C(Nc1cccc(-c2csc(Nc3ccc(Cl)cc3)n2)c1)c1ccccc1	8.8	26.2*	.	24.4	26.1*	.
CCN(CC)CCOC(=O)c1ccc(NC(=O)c2cn(-c3ccccc3)nc2-c2cccs2)cc1	.	40.0*	-2.6	24.7*	44.3*	60.6*
COc1cc2c3nnc(-c4ccc(F)cc4)c-3cn(Cc3ccccc3F)c2cc1OC	.	57.9*	1.3	151.7*	83.0*	171.5*
COc1cc2c3nnc(-c4ccccc4)c-3cn(Cc3ccccc3F)c2cc1OC	0.8	58.5*	-11.2	36.2*	116.2*	36.3*
COc1cc(/C=N\NC(=O)c2ccc(C)nc2)ccc1OC(=O)c1ccc2c(c1)OCO2	3.4	29.3*	12.0	28.6*	38.3*	75.3*
O=C(Nc1c(F)c(F)c(F)c(F)c1F)OC[C@@H]1CSCCS(=O)(=O)N1	.	11.2	.	5.9	.	.
O=C(Nc1nc(-c2ccccc2)cs1)c1ccc2c(c1)S(=O)(=O)c1ccccc1C2=O	3.2	-0.2	5.5	-14.1	.	.
Cc1ccc2nc(SCC(=O)N3CCCCC3)nc(=O)n2c1	-0.7	29.0*	.	48.3*	33.2*	56.9*
SMILES	PP5 primary	ASAP1 inh	PKD1 inh	ARFGAP1 inhibitor	ASAP1 GAP conf	ARFGAP1 confirm
CC(=O)N1CCN(c2ccc(N3CCN(C(C)=O)[C@@H](C)C3)c(C)c2)[C@H](C)C1	.	2.0	.	16.9	.	.
CCCCNC(=O)C[C@@H]1C[C@@]2(C(=O)OCC)CCCC=C2N(Cc2ccccc2)C1=O	.	-8.8	.	10.4	.	.
CCN(CC)CCOC(=O)c1ccc(N/C=C(/C#N)c2nc(-c3cccc(OC)c3)cs2)cc1	0.7	0.5	.	-1.3	.	.
COc1ccc([N+](=O)[O-])cc1NC(=O)c1ccc(-n2nc(C)cc2C)cc1	0.6	25.6*	1.4	34.9*	39.1*	71.2*
C[C@H](O)[C@@H]1C(=O)N2CCc3c([nH]c4c(-c5ccc6c(c5)OCO6)cccc34)[C@@H]2C[C@@H]1N(C)C(=O)NC1CCCCC1	.	0.8	.	-1.4	.	.
COc1ccc2nc(C)cc(N/N=C/c3ccccc3)c2c1	1.8	.	.	.	.	.
CCn1c(/C=C/N(C(C)=O)c2ccccc2)[n+](CC)c2ccc(Cl)cc21	3.3	6.3	11.1	8.1	.	.
O=C(N/N=C/c1cc(Cl)ccc1O)c1ccc(Br)cc1	0.1	51.7*	-1.2	64.7*	75.8*	99.2*
O=S(=O)(NCC1CCCO1)c1ccc(Cl)c2ccccc12 (stereo unspecified)	.	1.5	.	-9.0	.	.
C[C@H](O)[C@@H]1C(=O)N2CCc3c([nH]c4c(-c5ccc6c(c5)OCO6)cccc34)[C@@H]2C[C@@H]1N(C)C(=O)Nc1ccccc1	.	28.9*	.	-2.8	20.4	.
CCOC(=O)C(=O)N(C)c1c(CC)nc2c(OCCC3CCCCC3)cccn12	.	8.4	.	11.9	.	.
COc1ccc(-n2nc(C(=O)NCC(=O)NC(C)C)c3ccccc3c2=O)cc1Cl	3.6	12.5	.	6.7	.	.
N#Cc1c(-c2cccc(Br)c2)cc(-c2cccnc2)nc1N	1.0	28.0*	12.1	-0.9	23.7	.
CC(C)(C)n1nnnc1C(CCc1ccccc1)N1CCN(C/C=C/c2ccccc2)CC1 (stereo unspecified)	.	0.0	.	6.8	.	.
Cc1ccc(C(=O)NCCC2=CCCCC2)cc1S(=O)(=O)N1CCCCC1	6.3	27.9*	.	-1.2	5.1	.
COc1ccc(/C=C/C(=O)Nc2cc(S(=O)(=O)N3CCCCC3)ccc2N2CCCCC2)cc1OC	-5.0	1.1	0.6	-8.6	.	.
Clc1ccc2c(N/N=C/c3ccc(Br)cc3)ccnc2c1	4.7	50.4*	-13.6	69.1*	65.0*	96.5*
CN1CCN(c2ccc(CNC(=O)C3(C)Cc4c(-c5ccc6c(c5)OCO6)ccnc4O3)cc2)CC1 (stereo unspecified)	.	-2.0	.	4.0	.	.
COc1cc(/C=N/NC(=O)c2ccc(O)cc2)ccc1OCC(=O)Nc1cccc([N+](=O)[O-])c1	1.1	30.4*	.	71.2*	42.4*	75.4*
CCCCCCCCN1C(=O)[C@H](CC(=O)N2CCCC2)C[C@@]2(C(=O)OC)CC(C)(C)CC=C12	.	-3.5	.	-5.5	.	.
COc1ccc2cc3c(N)nn(C(=O)c4ccccc4[N+](=O)[O-])c3nc2c1	2.8	-4.4	-7.8	15.3	.	.
CC(C)NC(=O)C(=O)Nc1ccc2c(c1)N(S(=O)(=O)c1cccs1)CCC2	1.7	-0.7	.	10.5	.	.
Cc1ncsc1C(=O)N1N=C2/C(=C/c3ccc(N4CCOCC4)cc3)CCCC2C1c1ccc(N2CCOCC2)cc1 (stereo unspecified)	1.0	.	7.2	.	.	.
COc1ccccc1Cc1c(-c2ccc(F)cc2)nc2ccc(Cl)cn12	.	12.4	.	4.5	.	.
COc1cccc(NS(=O)(=O)c2cc3c(cc2C)NC(=O)CO3)c1	0.1	1.9	.	8.3	.	.
